Laboratory results: ChEMBL document CHEMBL3632581, “Dimers of Melampomagnolide B Exhibit Potent Anticancer Activity against Hematological and Solid Tumor Cells” (J Med Chem, 2015)

Key:
Type in all cases: functional
[1] = Cytotoxicity against human EKVX cells after 48 hrs by SRB assay; details: for CC50: read-out: LC50 (the source's name)
Method in brief: (§1)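 NCI-60 five-dose screen at 10−8 to 10−4 M. Cells were plated at 5,000–40,000/well in RPMI 1640 with 5% FBS and 2 mM L-glutamine, then preincubated 24 h, and time-zero plates were TCA-fixed. Compound was added from DMSO stocks and exposed 48 h at 37 °C. Cells were TCA-fixed, SRB-stained, and read at 515 nm. LC50 is the concentration halving the cell population through cell death.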

[2] = tested on: SNB-19; test: Cytotoxicity against human SNB19 cells after 48 hrs by SRB assay; details: SNB-19, 48 h; method in brief: as §1
[3] = Cytotoxicity against rat 9LSF cells at 10 uM after 48 hrs by colony formation assay relative to DMAPT
Method in brief: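 9L-SF rat gliosarcoma cells in DMEM/F12 with 10% iron-supplemented calf serum were treated at 50% confluence for 48 h (0.3-20 μM; DMSO <0.1%, DMAPT in saline). Cells were rinsed, trypsinized, counted and seeded for colonies, with irradiated feeders when seeding was below 2,000 cells/cm2. Survival was normalized to control plating efficiency and compared with DMAPT at 10 μM. Treatments in triplicate.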

Compound | GI50 [1] | CC50 [1] | GI50 [2] | CC50 ([2]; read-out: LC50 (the source's name)) | fold change (FC) [3]
C=C1C(=O)O[C@H]2[C@H]1CC/C(COC(=O)NCCCCNC(=O)OC/C1=C/CC[C@@]3(C)O[C@H]3[C@H]3OC(=O)C(=C)[C@@H]3CC1)=C\CC[C@@]1(C)O[C@@H]21 | 3690 nM | 37.3 µM |  |  | 
C=C1C(=O)O[C@H]2[C@H]1CC/C(COC(=O)NCCCCCNC(=O)OC/C1=C/CC[C@@]3(C)O[C@H]3[C@H]3OC(=O)C(=C)[C@@H]3CC1)=C\CC[C@@]1(C)O[C@@H]21 |  |  | 3.97 µM | 92.5 µM | 
C=C1C(=O)O[C@H]2[C@H]1CC/C(COC(=O)NCCCCCCCCNC(=O)OC/C1=C/CC[C@@]3(C)O[C@H]3[C@H]3OC(=O)C(=C)[C@@H]3CC1)=C\CC[C@@]1(C)O[C@@H]21 | 1190 nM | 4.99 µM |  |  | 303
